Data: ChEMBL document CHEMBL1157370, “Efficacy of a novel rifamycin derivative, ABI-0043, against Staphylococcus aureus in an experimental model of foreign-body infection” (Antimicrob Agents Chemother, 2007)
Values after ≈ are worked out from the molar mass of the structure shown.

How the values were obtained:
[1] = Ratio of peak drug level in albino guinea pig cage fluid at 12.5 mg/kg, ip to MIC for Staphylococcus aureus ATCC 29213; format: functional; conditions: route intraperitoneal
How it was run: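 The peak cage-fluid concentration after a single ip dose was divided by the MIC. MIC was determined by macrotube dilution in cation-adjusted Mueller-Hinton broth with an inoculum of 5 × 10^5 CFU/ml, read visually as the lowest concentration with no growth. Tests were run in triplicate and the median reported.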

[2] = Cmax in albino guinea pig cage fluid at 12.5 mg/kg, ip administered as single dose; format: ADME, organism-based, Cavia porcellus, Interstitial fluid; design: dose 12.5 mg/kg, route intraperitoneal
How it was run: (§1)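 Noninfected guinea pigs with subcutaneous tissue cages received ip dosing, either a single dose or every 12 h for 4 days (multiple-dose values taken on day 4). Cage fluid was aspirated over 12 h, mixed with EDTA, centrifuged and stored at −20°C. Drug levels were measured by agar diffusion bioassay. Cmin was taken 12 h after dosing. Values are means ± SD from 12 aspirates.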

[3] = Cmax in albino guinea pig cage fluid at 3 mg/kg, ip administered as single dose; format: ADME, organism-based, Cavia porcellus, Interstitial fluid; design: dose 3 mg/kg, route intraperitoneal
How it was run: (§2)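 Noninfected cage-bearing guinea pigs given one ip dose. Cage fluid aspirated over 12 h, mixed with EDTA and centrifuged. Levels measured in triplicate by agar diffusion bioassay with S. pneumoniae ATCC 49619 indicator (detection limit 0.0005 μg/ml). Cmin taken 12 h post-dose; means ± SD from 12 aspirates.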

[4] = Cmin in albino guinea pig cage fluid at 12.5 mg/kg, ip administered as single dose measured after 12 hrs; format: ADME, organism-based, Cavia porcellus; design: dose 12.5 mg/kg, route intraperitoneal; conditions: read-out: Cmin; how it was run: as §1
[5] = Cmin in albino guinea pig cage fluid at 3 mg/kg, ip administered as single dose measured after 12 hrs; format: ADME, organism-based, Cavia porcellus; design: dose 3 mg/kg, route intraperitoneal; conditions: read-out: Cmin; how it was run: as §2
Staphylococcus aureus [6] = assay: Antibacterial activity against Staphylococcus aureus ATCC 29213 infected albino guinea pig tissue-cage infection model assessed as bacterial count at 12 mg/kg, ip administered every 12 hrs for 4 days measured during treatment period; format: functional; conditions: route intraperitoneal
How it was run: (§3)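 Male albino guinea pigs (640–800 g) carrying four subcutaneous Teflon tissue cages; cages inoculated with 2 × 10^4 CFU S. aureus. Drug given ip in saline (5 ml total) every 12 h for 4 days, starting 24 h post-infection. Cage-fluid log10 CFU/ml measured on day 1 (baseline), day 4 before last dose (during treatment), and day 9 (5 days after treatment). ≥12 cages (3 animals) per regimen; mean reported.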

Staphylococcus aureus [7] = assay: Antibacterial activity against Staphylococcus aureus ATCC 29213 infected albino guinea pig tissue-cage infection model assessed as bacterial count at 12 mg/kg, ip administered every 12 hrs for 4 days measured after treatment period; format: functional; conditions: route intraperitoneal; how it was run: as §3
Staphylococcus aureus [8] = assay: Antibacterial activity against Staphylococcus aureus ATCC 29213 infected albino guinea pig tissue-cage infection model assessed as infection cure rate at 12.5 mg/kg, ip administered every 12 hrs for 4 days; format: functional; conditions: route intraperitoneal
How it was run: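 Guinea pig tissue-cage S. aureus infection (2 × 10^4 CFU per cage), treated ip every 12 h for 4 days, starting 24 h after inoculation. Cages were explanted 5 days after treatment ended, vortexed in 10 ml TSB and incubated at 37°C. After 24 h, 50 μl was plated on sheep blood agar. Cure rate is the fraction of cages with no growth; at least 12 cages per regimen.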

Staphylococcus aureus [9] = assay: Antibacterial activity against Staphylococcus aureus ATCC 29213 infected albino guinea pig tissue-cage infection model assessed as infection cure rate at 3 mg/kg, ip administered every 12 hrs for 4 days; format: functional; conditions: route intraperitoneal
How it was run: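 Guinea pig subcutaneous Teflon tissue-cage model infected with 2 × 10^4 CFU S. aureus. Drug given ip every 12 h for 4 days from 24 h post-infection. Cages removed on day 9, vortexed in 10 ml TSB, incubated 24 h at 37°C and plated on sheep blood agar. Cure rate = fraction of cages with no growth; ≥12 cages per regimen.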

[10] = Cmax in albino guinea pig cage fluid at 12.5 mg/kg, ip administered every 12 hrs for 4 days; format: ADME, organism-based, Cavia porcellus, Interstitial fluid; design: dose 12.5 mg/kg, route intraperitoneal; how it was run: as §1
Staphylococcus aureus [11] = assay: Antibacterial activity against Staphylococcus aureus ATCC 29213 by macrotube dilution method; format: functional
How it was run: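 S. aureus from overnight culture, inoculum 5 × 10^5 CFU/ml, in cation-adjusted Mueller-Hinton broth; twofold? no—serial drug dilutions (tips changed each dilution) per CLSI macrotube method. MIC = lowest concentration with no visible growth. Run in triplicate, median reported.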

Staphylococcus aureus [12] = assay: Antibacterial activity against Staphylococcus aureus ATCC 29213 assessed as logarithmic-growth-phase minimal bactericidal concentration after 24 hrs by macrotube dilution method; format: functional; conditions: ATCC 29213, 24 h
How it was run: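 MBClog: cation-adjusted Mueller-Hinton broth, macrotube dilution, inoculum 5 × 10^5 CFU/ml taken from overnight culture; lowest concentration cutting initial count by >99.9% (3 log10 CFU/ml) after 24 h incubation. Run in triplicate, median reported.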

Staphylococcus aureus [13] = assay: Antibacterial activity against Staphylococcus aureus ATCC 29213 assessed as stationary-growth-phase minimal bactericidal concentration after 24 hrs by macrotube dilution method; format: functional; conditions: ATCC 29213, 24 h
Staphylococcus aureus [14] = assay: Ratio of MBC for Staphylococcus aureus ATCC 29213 during stationary-growth phase to logarithmic-growth phase
[15] = Ratio of peak drug level in albino guinea pig cage fluid at 12.5 mg/kg, ip to MBC for Staphylococcus aureus ATCC 29213 during stationary-growth phase; conditions: route intraperitoneal
Staphylococcus aureus [16] = assay: Antibacterial activity against Staphylococcus aureus ATCC 29213 infected albino guinea pig tissue-cage infection model assessed as bacterial count at 12.5 mg/kg, ip administered every 12 hrs after 4 days; format: functional; conditions: route intraperitoneal
How it was run: (§4)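 Male albino guinea pigs (640 to 800 g) carried four subcutaneous perforated Teflon cages. After two weeks, sterility was confirmed and each cage was inoculated percutaneously with 2 × 10^4 CFU S. aureus in 200 μl. Treatment began 24 h later: ip every 12 h for 4 days (8 doses). Quantitative cage-fluid cultures were taken on day 1, before the last dose (day 4) and 5 days after treatment (day 9). At least 12 cages (3 animals) per regimen.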

Staphylococcus aureus [17] = assay: Antibacterial activity against Staphylococcus aureus ATCC 29213 infected albino guinea pig tissue-cage infection model assessed as bacterial count at 12.5 mg/kg, ip administered every 12 hrs after 5 days; format: functional; conditions: route intraperitoneal; how it was run: as §4
[18] = Cmin in albino guinea pig cage fluid at 5 mg/kg, ip administered as single dose measured after 12 hrs; format: ADME, organism-based, Cavia porcellus; design: dose 5 mg/kg, route intraperitoneal; conditions: read-out: Cmin
How it was run: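 Single ip dose to noninfected cage-bearing guinea pigs. Cage fluid EDTA-treated and centrifuged, then assayed with E. coli V6311/65 bioassay (detection limit 0.01 μg/ml). Trough measured 12 h after dosing; means ± SD from 12 aspirates.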

in vivo = conditions: guinea pig, cage fluid, ip, 5 mg/kg

Cmax [2]	Cmax [3]	concentration at 12 h [5]	Structure (SMILES)	Ratio [1]	concentration at 12 h [4]	log10CFU/ml (Staphylococcus aureus [6])	log10CFU/ml (Staphylococcus aureus [7])	Activity (Staphylococcus aureus [8])	Activity (Staphylococcus aureus [9])	Cmax [10]	MIC (Staphylococcus aureus [11])	MBC (Staphylococcus aureus [12])	MBC (Staphylococcus aureus [13])	Ratio (Staphylococcus aureus [14])	Ratio [15]	log10CFU/ml (Staphylococcus aureus [16])	log10CFU/ml (Staphylococcus aureus [17])	concentration at 12 h [18]	Cmax (in vivo)
1130 ng/mL	110 ng/mL	40 ng/mL	CO[C@H]1/C=C/O[C@@]2(C)Oc3c(C)c(O)c4c(=O)c(c5oc6cc(N7CCN(C)CC7)cc(O)c6nc-5c4c3C2=O)NC(=O)/C(C)=C\C=C\[C@H](C)[C@H](O)[C@@H](C)[C@@H](O)[C@@H](C)[C@H](O)[C@@H]1C	1130	140 ng/mL	3.24	1.57	58%	8%	820 ng/mL	0.001 µg/mL (≈ 0.00117 µM)	0.008 µg/mL (≈ 0.00934 µM)	0.25 µg/mL (≈ 0.292 µM)	31.3	4.52	–	–	–	–
–	–	–	CO[C@H]1/C=C/O[C@@]2(C)Oc3c(C)c(O)c4c(O)c(c(/C=N/N5CCN(C)CC5)c(O)c4c3C2=O)NC(=O)/C(C)=C\C=C\[C@H](C)[C@H](O)[C@@H](C)[C@@H](O)[C@@H](C)[C@H](OC(C)=O)[C@@H]1C [RIFAMPIN]	–	140 ng/mL	–	–	46%	–	610 ng/mL	0.016 µg/mL (≈ 0.0194 µM)	0.8 µg/mL (≈ 0.972 µM)	3.6 µg/mL (≈ 4.37 µM)	–	–	3.68	1.43	–	–
–	–	–	C[C@H]1COc2c(N3CCN(C)CC3)c(F)cc3c(=O)c(C(=O)O)cn1c23.C[C@H]1COc2c(N3CCN(C)CC3)c(F)cc3c(=O)c(C(=O)O)cn1c23.O [LEVOFLOXACIN]	–	–	–	–	–	–	–	0.16 µg/mL	0.32 µg/mL	40 µg/mL	125	–	–	–	10 ng/mL	970 ng/mL
